Laboratory results as given in ChEMBL document CHEMBL3217529, “Carbocyclic 5'-nor "reverse" fleximers. Design, synthesis, and preliminary biological activity” (Medchemcomm, 2011).

Columns and labels:
[1] = system: Punta Toro virus; test: Antiviral activity against Punta Toro virus infected in African green monkey Vero cells assessed as inhibition of virus-induced cytopathicity; type: functional, organism-based
[2] = system: Human alphaherpesvirus 1; test: Antiviral activity against Herpes simplex virus type 1 KOS infected in human HEL cells assessed as inhibition of virus-induced cytopathicity; type: functional, organism-based; details: Human alphaherpesvirus 1, KOS
[3] = Cytotoxicity against African green monkey Vero cells assessed as concentration required to cause microscopically visible alternation of cell morphology; type: cell-based; details: chlorocebus sabaeus
Outline: (§1)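 Confluent cultures (MDCK nearly confluent) exposed to 5-fold serial compound dilutions alongside the antiviral assays. MCC is the lowest concentration producing a microscopically visible change in cell morphology.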

[4] = system: Human alphaherpesvirus 2; test: Antiviral activity against Herpes simplex virus type 2 G infected in human HEL cells assessed as inhibition of virus-induced cytopathicity; type: functional, organism-based; details: Human alphaherpesvirus 2, strain G
[5] = system: Human alphaherpesvirus 1; test: Antiviral activity against thymidine kinase-deficient Herpes simplex virus type 1 infected in human HEL cells assessed as inhibition of virus-induced cytopathicity; type: functional, organism-based; details: Human alphaherpesvirus 1, HEL
[6] = system: Vesicular stomatitis virus; test: Antiviral activity against Vesicular stomatitis virus infected in human HeLa cells assessed as inhibition of virus-induced cytopathicity; type: functional, organism-based
[7] = Cytotoxicity against human HeLa cells assessed as concentration required to cause microscopically visible alternation of cell morphology; type: cell-based; outline: as §1
[8] = system: Mammalian orthoreovirus 1; test: Antiviral activity against Reovirus 1 infected in African green monkey Vero cells assessed as inhibition of virus-induced cytopathicity; type: functional, cell-based; details: Mammalian orthoreovirus 1, Vero
[9] = Cytotoxicity against human HEL cells assessed as concentration required to cause microscopically visible alternation of cell morphology; type: cell-based; outline: as §1
[10] = system: Vesicular stomatitis virus; test: Antiviral activity against Vesicular stomatitis virus infected in human HEL cells assessed as inhibition of virus-induced cytopathicity; type: functional, organism-based
[11] = system: Vaccinia virus; test: Antiviral activity against Vaccinia virus infected in human HEL cells assessed as inhibition of virus-induced cytopathicity; type: functional, organism-based; details: Orthopoxvirus vaccinia
[12] = system: Coxsackievirus B4; test: Antiviral activity against Coxsackievirus B4 infected in human HeLa cells assessed as inhibition of virus-induced cytopathicity; type: functional, organism-based; details: Enterovirus B
Outline: (§2)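 Confluent cell monolayers in 96-well plates inoculated with 100 CCID50 of virus alongside 5-fold serial dilutions of compound. Cytopathicity scored once it was complete in untreated infected controls.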

[13] = system: Respiratory syncytial virus; test: Antiviral activity against Respiratory syncytial virus infected in human HeLa cells assessed as inhibition of virus-induced cytopathicity; type: functional, organism-based
[14] = system: Coxsackievirus B4; test: Antiviral activity against Coxsackievirus B4 infected in African green monkey Vero cells assessed as inhibition of virus-induced cytopathicity; type: functional, organism-based; details: Enterovirus B
[15] = system: Human respirovirus 3; test: Antiviral activity against Parainfluenza virus 3 infected in African green monkey Vero cells assessed as inhibition of virus-induced cytopathicity; type: functional, organism-based; details: Human respirovirus 3, Vero; outline: as §2
[16] = system: Human immunodeficiency virus 2; test: Antiviral activity against HIV-2 ROD infected in human CEM cells assessed as inhibition of virus-induced giant cell formation after 4 days by microscopic analysis; type: functional, organism-based; details: Human immunodeficiency virus 2, ISOLATE ROD, CCRF-CEM, 96 h
Outline: (§3)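 CEM cells (~3 × 10^5 cells per cm3) were infected with 100 CCID50 of virus per mL and seeded into wells containing compound dilutions. After 4 days at 37 °C, giant cell formation was examined microscopically.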

[17] = system: Human immunodeficiency virus 1; test: Antiviral activity against HIV-1 3B infected in human CEM cells assessed as inhibition of virus-induced giant cell formation after 4 days by microscopic analysis; type: functional, organism-based; details: Human immunodeficiency virus 1, 3B, CCRF-CEM, 96 h; outline: as §3
[18] = Cytotoxicity against MDCK cells assessed as concentration required to cause microscopically visible alternation of cell morphology; type: cell-based, Canis lupus familiaris; details: dog; outline: as §1
[19] = system: Human betaherpesvirus 5; test: Antiviral activity against human cytomegalovirus Davis infected in human HEL cells assessed as inhibition of virus-induced cytopathicity after 7 days by Giemsa staining-based microscopic analysis; type: functional, organism-based; details: Human betaherpesvirus 5, Davis, 168 h
Outline: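 Confluent HEL fibroblasts were infected with 100 PFU per well. After 2 h, residual virus was removed and compound-containing medium was added, in duplicate. At 7 days at 37 °C, cells were ethanol-fixed and Giemsa-stained, and cytopathogenicity was assessed microscopically.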

[20] = system: Influenza A virus; test: Antiviral activity against Influenza A virus H1N1 infected in MDCK cells assessed as inhibition of virus-induced cytopathicity; type: functional, organism-based
[21] = system: Influenza B virus; test: Antiviral activity against Influenza B virus infected in MDCK cells assessed as inhibition of virus-induced cytopathicity; type: functional, organism-based
[22] = system: Influenza A virus H3N2; test: Antiviral activity against Influenza A virus H3N2 infected in MDCK cells assessed as inhibition of virus-induced cytopathicity; type: functional, organism-based
[23] = system: Human alphaherpesvirus 3; test: Antiviral activity against wild type Varicella-zoster virus Oka infected in human HEL cells assessed as reduction of viral plaque formation after 5 days; type: functional, organism-based; details: Human alphaherpesvirus 3, strain Oka vaccine, 120 h
Outline: (§4)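 Confluent HEL cells were inoculated with 20 PFU per well. After 2 h, residual virus was removed and compound dilutions were added, in duplicate.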

[24] = system: Sindbis virus; test: Antiviral activity against Sindbis virus infected in African green monkey Vero cells assessed as inhibition of virus-induced cytopathicity; type: functional, organism-based
[25] = system: Human betaherpesvirus 5; test: Antiviral activity against human cytomegalovirus AD169 infected in human HEL cells assessed as inhibition of virus-induced cytopathicity after 7 days by Giemsa staining-based microscopic analysis; type: functional, organism-based; details: Human betaherpesvirus 5, AD169, HEL, 168 h
Outline: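 Confluent HEL fibroblasts infected with HCMV AD-169 or Davis at 100 PFU/well for 2 h, then residual virus removed. Medium with graded compound concentrations added, in duplicate. After 7 days at 37 °C, cells ethanol-fixed and Giemsa-stained, and cytopathogenicity read microscopically. EC50 taken from plots of % cytopathogenicity versus concentration.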

[26] = system: Human alphaherpesvirus 3; test: Antiviral activity against thymidine kinase-deficient Varicella-zoster virus 07-1 infected in human HEL cells assessed as reduction of viral plaque formation after 5 days; type: functional, organism-based; details: Human alphaherpesvirus 3, 07-1, HEL, 120 h; outline: as §4

Structure (SMILES)	EC50 [1] [µM]	EC50 [2] [µM]	MCC [3] [µM]	EC50 [4] [µM]	EC50 [5] [µM]	EC50 [6] [µM]	MCC [7] [µM]	EC50 [8] [µM]	MCC [9] [µM]	EC50 [10] [µM]	EC50 [11] [µM]	EC50 [12] [µM]	EC50 [13] [µM]	EC50 [14] [µM]	EC50 [15] [µM]	EC50 [16] [µM]	EC50 [17] [µM]	MCC [18] [µM]	EC50 [19] [µM]	EC50 [24] [µM]	also measured
O=c1[nH]c(=O)n(C2C=CC(O)C2)cc1-c1ccco1 (stereo unspecified)	20	> 100	> 100	> 100	> 100	> 100	> 100	100	> 100	> 100	> 100	> 100	> 100	> 100	> 100	> 100	> 100				
O=c1[nH]c(=O)n(C2C=CC(O)C2)cc1-c1cncs1 (stereo unspecified)	> 100	> 100	> 100	> 100	> 100	> 100	> 100	> 100	≥ 100	> 100	> 100	> 100	> 100	> 100	> 100	> 50	> 50	100	> 20	> 100	EC50 [20]: > 20 µM; EC50 [21]: > 20 µM; EC50 [22]: > 20 µM; EC50 [23]: 47 µM; EC50 [25]: > 20 µM; EC50 [26]: 47 µM
NC(=O)c1ncn([C@@H]2O[C@H](CO)[C@@H](O)[C@H]2O)n1 [RIBAVIRIN]		> 250	> 250	> 250			> 250	> 250	> 250		> 250			> 250		> 50	> 50	> 100		> 250	
O=c1[nH]c(=O)n(C2C=CC(O)C2)cc1-c1cccs1 (stereo unspecified)	> 4	> 4	20	> 4	> 4	4	20	> 4	≥ 4	> 4	> 4	> 4	> 4	> 4	> 4	> 2	> 2	4	1.8	> 4	EC50 [20]: > 0.8 µM; EC50 [21]: > 0.8 µM; EC50 [22]: > 0.8 µM; EC50 [23]: 1.6 µM; EC50 [25]: 1.8 µM; EC50 [26]: 1.6 µM
